Holding throughout (assay type): functional
Test [1] is filed under the species Rattus norvegicus. Briefly: Percent inhibition of [14C]-acetate incorporation into CO2, after incubation with rat liver slices at a concentration of 0.0005 M. In outline:
(§1)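 Rat liver slices (250 mg) were incubated with and without compound in 4 mL Krebs-Ringer bicarbonate buffer, pH 7.4, containing 4 mM [2-14C]acetate and flushed with 95% O2-5% CO2. 14C incorporation into CO2, long-chain fatty acids and cholesterol was measured and compared against incubations without compound. Values are arithmetic means of three determinations.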

The species named for test [2] is Rattus norvegicus. Briefly: Percent inhibition of [14C]acetate incorporation into CO2, after incubation with rat liver slices at a concentration of 0.005 M. In outline: as §1
The species entered for test [3] is Rattus norvegicus. Put plainly: Percent inhibition of [14C]acetate incorporation into cholesterol, after incubation with rat liver slices, at a concentration of 0.0005 M. In outline: as §1
Test [4] is filed under the species Rattus norvegicus. Briefly: Percent inhibition of [14C]acetate incorporation into cholesterol, after incubation with rat liver slices, at a concentration of 0.005 M. The essentials:
as §1

Test [5] is filed under the species Rattus norvegicus. Put plainly: Percent inhibition of [14C]acetate incorporation into long-chain fatty acids, after incubation with rat liver slices, at a concentration of 0.0005 M. The essentials: as §1
For test [6], the species on record is Rattus norvegicus. Put plainly: Percent inhibition of [14C]acetate incorporation into long-chain fatty acids, after incubation with rat liver slices, at a concentration of 0.005 M. The essentials:
as §1

Inhibition data for seven compounds are collected here from ChEMBL document CHEMBL1122417, “Synthesis of 3-hydroxy-3-cyclohexylbutyric acid derivatives. 1. Cyclic homologues of 3-hydroxy-3-methylglutaric acid” (1983).

Some results are limits rather than exact numbers.

One may read the Inhibition as how much of the control response was suppressed. Lower therefore signals little suppression. `CCC1(C)OC(=O)c2ccccc21` (centres undefined): the Inhibition in test [1] is on record as less than 10%; in test [2], 86%; in test [3], 22%; in test [4], 99%; in test [5], 29%; in test [6], 99%.

On to `CCC1(C)OC(=O)C2=C1CCCC2` (centres undefined), for which the values for the Inhibition in test [2], in test [4] and in test [6] were 63%, 81% and 81%, respectively.

As for `CC1(CC(=O)O)OC(=O)c2ccccc21` (centres undefined), the Inhibition is on record as less than 10% in test [2], 48% in test [4] and 54% in test [6].

In the case of `CC1(CC(=O)O)OC(=O)[C@H]2CCCC[C@H]21` (some centres undefined), the figures for the Inhibition in test [2], in test [4] and in test [6] were 23%, 30% and 34%, respectively.

Turning to `CC1(CC(=O)O)OC(=O)[C@@H]2CCCC[C@H]21` (some centres undefined), the Inhibition came out at 37% in test [2], 42% in test [4] and 67% in test [6].

`CC1(CC(=O)O)OC(=O)C2=C1CCCC2` (centres undefined): the Inhibition in test [2] was determined as 45%; in test [4], 63%; in test [6] it was 83%.

In the case of `CC(O)(CC(=O)O)CC(=O)O` [MEGLUTOL], the Inhibition in test [2] is less than 10%; in test [4], 12%; in test [6], less than 10%.
